Reference: ChEMBL document CHEMBL2150916, “Dual inhibition of γ-oryzanol on cellular melanogenesis: inhibition of tyrosinase activity and reduction of melanogenic gene expression by a protein kinase A-dependent mechanism” (J Nat Prod, 2012)
Blank lines part the entries; values can stand above or below the compound they belong to. The source made the active and inactive calls. The calls are words filed in the database; no cut-off is given here.

Assays:
B16-F1 [1] = assay: Inhibition of melanin synthesis in mouse B16-F1 cells at 30 uM after 30 mins by Fontana-Masson staining; format: functional, cell-based; details: in the assay text read “after 72 hrs” for “after 30 mins”
Outline: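 B16F1 cells on slides treated with 30 μM, fixed in 4% paraformaldehyde for 30 min at room temperature. Melanin stained by Fontana−Masson (ammoniacal silver, gold chloride, sodium thiosulfate).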

[2] = biological target: T1, Tyrosinase (Agaricus bisporus) (UniProt O42713); assay: Inhibition of mushroom tyrosinase after 20 mins
T1 sequence (whole entry): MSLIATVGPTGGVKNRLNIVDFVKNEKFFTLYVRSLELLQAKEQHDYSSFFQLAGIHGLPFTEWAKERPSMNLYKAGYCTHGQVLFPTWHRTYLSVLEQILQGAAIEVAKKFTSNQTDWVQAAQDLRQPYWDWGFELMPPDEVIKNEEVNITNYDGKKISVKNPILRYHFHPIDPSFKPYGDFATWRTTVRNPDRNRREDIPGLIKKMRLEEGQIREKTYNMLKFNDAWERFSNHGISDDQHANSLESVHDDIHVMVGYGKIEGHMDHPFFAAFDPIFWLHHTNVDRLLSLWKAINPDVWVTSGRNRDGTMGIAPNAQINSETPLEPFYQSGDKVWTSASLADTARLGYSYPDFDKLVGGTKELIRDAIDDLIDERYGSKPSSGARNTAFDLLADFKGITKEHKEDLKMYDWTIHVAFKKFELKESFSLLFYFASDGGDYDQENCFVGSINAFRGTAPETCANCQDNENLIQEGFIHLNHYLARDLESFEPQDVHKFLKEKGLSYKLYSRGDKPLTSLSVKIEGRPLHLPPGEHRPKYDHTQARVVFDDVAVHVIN
Outline: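 Mushroom tyrosinase in 0.1 M phosphate buffer with 0.03% (w/v) tyrosine as substrate, incubated 37 °C for 20 min. OD read at 492 nm; inhibition % = (1 − sample/control OD492) × 100. Arbutin positive control.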

B16-F1 [3] = assay: Inhibition of melanin synthesis in mouse B16-F1 cells at 3 uM after 72 hrs by spectrophotometric analysis relative to control; format: functional; details: B16-F1, 72 h
Outline: (§1)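 B16F1 cells treated 72 h (3 or 30 μM). After lysis and centrifugation at 12000g, pellets dissolved in 1 N NaOH at 60 °C for 1 h. Absorbance read at 400 nm against a synthetic melanin standard, normalized to Bradford protein. Arbutin positive control. Means ± SE of three independent experiments.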

B16-F1 [4] = assay: Inhibition of melanin synthesis in mouse B16-F1 cells at 30 uM after 72 hrs by spectrophotometric analysis relative to control; format: functional; details: B16-F1, 72 h; outline: as §1
B16-F1 [5] = assay: Inhibition of melanin synthesis in mouse B16-F1 cells after 72 hrs by spectrophotometric analysis; format: functional, cell-based; outline: as §1
[6] = Cytotoxicity against mouse B16-F1 cells at 5 mM; format: cell-based; details: b16-f1, 5000 µM
[7] = biological target: T2, Tyrosinase (Mus musculus) (UniProt P11344); assay: Inhibition of tyrosinase in mouse B16-F1 cells using L-DOPA as substrate at 3 uM after 72 hrs; format: cell-based
T2 sequence (whole entry): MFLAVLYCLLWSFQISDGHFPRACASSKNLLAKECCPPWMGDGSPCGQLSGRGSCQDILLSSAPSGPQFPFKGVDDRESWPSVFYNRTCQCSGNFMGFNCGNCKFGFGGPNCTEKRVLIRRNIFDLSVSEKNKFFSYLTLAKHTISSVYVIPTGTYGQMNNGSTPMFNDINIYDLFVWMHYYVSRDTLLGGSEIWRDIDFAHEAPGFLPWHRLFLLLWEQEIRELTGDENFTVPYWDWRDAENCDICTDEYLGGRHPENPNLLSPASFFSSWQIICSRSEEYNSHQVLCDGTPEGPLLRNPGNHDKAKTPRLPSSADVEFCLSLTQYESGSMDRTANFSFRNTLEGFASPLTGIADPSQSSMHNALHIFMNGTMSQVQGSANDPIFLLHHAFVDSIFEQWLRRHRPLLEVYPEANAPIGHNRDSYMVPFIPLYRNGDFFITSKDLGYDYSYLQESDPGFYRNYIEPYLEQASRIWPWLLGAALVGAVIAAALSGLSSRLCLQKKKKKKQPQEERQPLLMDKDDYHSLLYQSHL
Outline: (§2)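 B16F1 cells treated 72 h with 3 or 30 μM. Cells lysed in 1% Triton X-100/PBS pH 6.8 and spun at 12000g, 4 °C. Supernatant mixed with 0.1% (w/v) L-DOPA; A475 followed over the first 2 h and normalized to total protein. Means ± SE of three independent experiments.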

[8] = biological target: T2, Tyrosinase (Mus musculus); assay: Inhibition of tyrosinase in mouse B16-F1 cells using L-DOPA as substrate at 30 uM after 72 hrs; format: cell-based; outline: as §2
B16/F1 [9] = assay: Inhibition of PKA in mouse B16-F1 cells assessed as decrease of MITF mRNA expression at 3 uM after 72 hrs by RT-PCR analysis; format: cell-based
Outline: (§3)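 B16F1 cells treated 72 h at 3 μM. Total RNA extracted with Trizol; cDNA made from 2 μg RNA with M-MLV reverse transcriptase and oligo(dT). qPCR run 95 °C 3 min, then 50 cycles of 95 °C 10 s, 56 °C 15 s, 72 °C 20 s, with melting-curve check. Expression calculated relative to cyclophilin. Means ± SE of three independent experiments.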

B16/F1 [10] = assay: Inhibition of PKA in mouse B16-F1 cells assessed as decrease of TRP-1 mRNA expression at 3 uM after 72 hrs by RT-PCR analysis; format: cell-based; outline: as §3
B16/F1 [11] = assay: Inhibition of PKA in mouse B16-F1 cells assessed as decrease of dopachrome tautomerase mRNA expression at 3 uM after 72 hrs by RT-PCR analysis; format: cell-based; outline: as §3
B16/F1 [12] = assay: Inhibition of PKA in mouse B16-F1 cells assessed as decrease of MITF promoter- dependent paired-box 3 mRNA expression at 3 uM after 72 hrs […]; format: cell-based
Outline: (§4)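 Two-color oligonucleotide microarray on Mouse OneArray chips, comparing untreated and treated (3 μM) B16F1 cells labelled with Cy3/Cy5-dUTP. RNA extracted with RNAiso Plus and further purified. Arrays scanned and probe-level expression values computed.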

B16/F1 [13] = assay: Inhibition of PKA in mouse B16-F1 cells assessed as decrease of MITF promoter- dependent sex-determining region Y-box 10 mRNA expression at 3 uM after 72 hrs by […]; format: cell-based; outline: as §4
B16/F1 [14] = assay: Inhibition of PKA in mouse B16-F1 cells assessed as decrease of MITF promoter- dependent lymphoid enhancer factor mRNA expression at 3 uM after 72 hrs by […]; format: cell-based; outline: as §4
B16/F1 [15] = assay: Inhibition of PKA in mouse B16-F1 cells assessed as decrease of CREB mRNA expression at 3 uM after 72 hrs by […]; format: cell-based; outline: as §4
B16/F1 [16] = assay: Inhibition of PKA in mouse B16-F1 cells assessed as decrease of MC1R mRNA expression at 3 uM after 72 hrs by RT-PCR analysis; format: cell-based
B16/F1 [17] = assay: Inhibition of PKA in mouse B16-F1 cells assessed as decrease of intracellular cAMP level at 3 uM after 72 hrs by colorimetric competitive immunoassay; format: cell-based
Outline: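 Cellular cAMP in B16F1 cells after 72 h at 3 μM, measured by colorimetric competitive immunoassay kit. Means ± SE of three independent experiments.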

B16/F1 [18] = assay: Inhibition of PKA in mouse B16-F1 cells assessed as decrease of phosphorylated CREB expression at 3 uM after 72 hrs by immunoblotting; format: cell-based
Outline: (§5)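 B16F1 cells treated 72 h at 3 μM. 40 μg total protein (Bradford) run on 10% SDS-PAGE and transferred to nitrocellulose. Blocked in TBS with 5% nonfat milk and 0.1% Tween 20. Probed with primary antibodies plus HRP secondaries and read by chemiluminescence. Band densities normalized to α-tubulin. Means ± SE of three independent experiments.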

B16/F1 [19] = assay: Inhibition of PKA in mouse B16-F1 cells assessed as effect on ERK2 phosphorylation at 3 uM after 72 hrs by immunoblotting; format: cell-based
B16/F1 [20] = assay: Inhibition of PKA in mouse B16-F1 cells assessed as effect on ERK2 mRNA expression at 3 uM after 72 hrs by RT-PCR analysis; format: cell-based
B16/F1 [21] = assay: Inhibition of PKA in mouse B16-F1 cells assessed as decrease of MITF mRNA expression at 3 uM after 72 hrs by RT-PCR analysis relative to control; format: cell-based; outline: as §3
B16/F1 [22] = assay: Inhibition of PKA in mouse B16-F1 cells assessed as decrease of TRP-1 mRNA expression at 3 uM after 72 hrs by RT-PCR analysis relative to control; format: cell-based; outline: as §3
B16/F1 [23] = assay: Inhibition of PKA in mouse B16-F1 cells assessed as decrease of dopachrome tautomerase mRNA expression at 3 uM after 72 hrs by RT-PCR analysis relative to control; format: cell-based; outline: as §3
B16/F1 [24] = assay: Inhibition of PKA in mouse B16-F1 cells assessed as decrease of MITF protein expression at 3 uM after 72 hrs by immunoblotting relative to control; format: cell-based; outline: as §5
B16/F1 [25] = assay: Inhibition of PKA in mouse B16-F1 cells assessed as decrease of TRP-1 protein expression at 3 uM after 72 hrs by immunoblotting relative to control; format: cell-based; outline: as §5
B16/F1 [26] = assay: Inhibition of PKA in mouse B16-F1 cells assessed as decrease of dopachrome tautomerase protein expression at 3 uM after 72 hrs by immunoblotting relative to control; format: cell-based; outline: as §5
[27] = Cytotoxicity against mouse B16-F1 cells; format: cell-based
Outline: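 MTT assay on B16F1 murine melanoma cells tested over 300−0.03 μM. Cells grown in DMEM with 10% FBS and 1% penicillin/streptomycin at 37 °C, 5% CO2.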

Structure (SMILES): COc1cc(/C=C/C(=O)O[C@H]2CC[C@]34C[C@]35CC[C@]3(C)[C@@H]([C@H](C)CCC=C(C)C)CC[C@@]3(C)[C@@H]5CC[C@H]4C2(C)C)ccc1O [GAMMA ORYZANOL]
inhibition (B16-F1 [1]): Active | inhibition [2]: Dose-dependent effect | inhibition at 3 µM (B16-F1 [3]): 13% | inhibition at 30 µM (B16-F1 [4]): 28% | inhibition (B16-F1 [5]): Dose-dependent effect | Activity [6]: Non-toxic | inhibition [7]: 29% | inhibition [8]: 26% | inhibition (B16/F1 [9]): 90% | inhibition (B16/F1 [10]): 94% | inhibition (B16/F1 [11]): 56% | inhibition (B16/F1 [12]): 29% | inhibition (B16/F1 [13]): 90% | inhibition (B16/F1 [14]): 40% | inhibition (B16/F1 [15]): 28% | inhibition (B16/F1 [16]): 56% | inhibition (B16/F1 [17]): 13% | inhibition (B16/F1 [18]): 57% | inhibition (B16/F1 [19]): inactive | inhibition (B16/F1 [20]): inactive | inhibition (B16/F1 [21]): 59% | inhibition (B16/F1 [22]): 69% | inhibition (B16/F1 [23]): 51% | inhibition (B16/F1 [24]): 64% | inhibition (B16/F1 [25]): 82% | inhibition (B16/F1 [26]): 92%

inhibition [2]: Active
Structure (SMILES): OC[C@H]1O[C@@H](Oc2ccc(O)cc2)[C@H](O)[C@@H](O)[C@@H]1O [ARBUTIN]
Activity [27]: Toxic
